Measured values reported in ChEMBL document CHEMBL4732101, “Novel quinolone-based potent and selective HDAC6 inhibitors: Synthesis, molecular modeling studies and biological investigation” (Eur J Med Chem, 2021).
Each block holds one compound with its values, some of them ahead of it. Activity calls are given as the source filed them. The calls are words filed in the database; no cut-off is given here.

Columns and labels:
[1] = target: T1, HDAC1 (histone deacetylase 1) (Homo sapiens, UniProt Q13547); assay: Inhibition of recombinant human C-terminal FLAG/His-tagged HDAC1 (1 to 482 residues) expressed in Sf9 insect cells at 1 uM using Z-(Ac)Lys-AMC as substrate measured after 90 mins by fluorescence assay relative to control; conditions: probe Z-(Ac)Lys-AMC
In short: (§1)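 Incubated with inhibitor in DMSO and fluorogenic substrate Z-(Ac)Lys-AMC (126 µM, as added) for 90 min at 37 °C. Stopped with trichostatin A plus trypsin for 30 min at 37 °C; fluorescence read at ex 390/em 460 nm.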

[2] = target: T1, HDAC1 (histone deacetylase 1); assay: Inhibition of recombinant human C-terminal FLAG/His-tagged HDAC1 (1 to 482 residues) expressed in Sf9 insect cells at 50 uM using Z-(Ac)Lys-AMC as substrate measured after 90 mins by fluorescence assay relative to control; conditions: probe Z-(Ac)Lys-AMC; in short: as §1
[3] = target: T2, Protein deacetylase HDAC6 (Homo sapiens, UniProt Q9UBN7); assay: Inhibition of recombinant human full length N-terminal GST-tagged HDAC6 expressed in baculovirus infected Sf9 cells using Z-(Ac)Lys-AMC as substrate measured after 90 mins by fluorescence assay
T2 sequence (Q9UBN7 whole entry): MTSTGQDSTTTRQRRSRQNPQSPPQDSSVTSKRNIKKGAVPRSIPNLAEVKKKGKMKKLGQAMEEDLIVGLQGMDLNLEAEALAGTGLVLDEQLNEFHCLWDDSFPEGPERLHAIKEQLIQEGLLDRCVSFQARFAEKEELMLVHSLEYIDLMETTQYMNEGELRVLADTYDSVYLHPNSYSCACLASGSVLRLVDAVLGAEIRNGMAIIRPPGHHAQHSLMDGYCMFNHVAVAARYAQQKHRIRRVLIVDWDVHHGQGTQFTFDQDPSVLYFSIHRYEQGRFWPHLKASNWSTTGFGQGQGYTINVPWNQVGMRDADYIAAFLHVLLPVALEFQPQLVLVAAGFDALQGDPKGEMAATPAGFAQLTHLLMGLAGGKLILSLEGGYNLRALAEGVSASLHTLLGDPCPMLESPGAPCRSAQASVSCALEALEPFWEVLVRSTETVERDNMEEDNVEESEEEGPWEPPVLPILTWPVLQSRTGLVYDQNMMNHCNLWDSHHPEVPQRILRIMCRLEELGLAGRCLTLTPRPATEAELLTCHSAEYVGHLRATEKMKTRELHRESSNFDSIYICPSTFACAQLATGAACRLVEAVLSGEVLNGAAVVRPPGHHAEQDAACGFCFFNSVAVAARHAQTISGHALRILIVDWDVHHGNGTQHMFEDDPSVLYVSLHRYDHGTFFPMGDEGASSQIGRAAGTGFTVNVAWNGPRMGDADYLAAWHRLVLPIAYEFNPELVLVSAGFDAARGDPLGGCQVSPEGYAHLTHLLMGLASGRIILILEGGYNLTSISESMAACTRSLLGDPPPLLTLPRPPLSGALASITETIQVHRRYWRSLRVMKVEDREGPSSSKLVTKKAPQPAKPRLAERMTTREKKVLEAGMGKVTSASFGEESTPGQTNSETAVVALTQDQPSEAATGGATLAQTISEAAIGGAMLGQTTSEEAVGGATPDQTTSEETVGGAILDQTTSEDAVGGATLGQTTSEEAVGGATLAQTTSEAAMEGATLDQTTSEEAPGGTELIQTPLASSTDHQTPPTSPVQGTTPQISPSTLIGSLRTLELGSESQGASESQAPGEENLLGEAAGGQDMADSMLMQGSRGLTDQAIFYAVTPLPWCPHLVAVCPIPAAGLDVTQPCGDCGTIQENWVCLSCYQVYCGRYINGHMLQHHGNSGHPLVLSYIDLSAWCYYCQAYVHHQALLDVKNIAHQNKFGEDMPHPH

[4] = target: T1, HDAC1 (histone deacetylase 1); assay: Inhibition of recombinant human C-terminal FLAG/His-tagged HDAC1 (1 to 482 residues) expressed in Sf9 insect cells at 10 uM using Z-(Ac)Lys-AMC as substrate measured after 90 mins by fluorescence assay relative to control; conditions: probe Z-(Ac)Lys-AMC; in short: as §1
[5] = target: T1, HDAC1 (histone deacetylase 1); assay: Inhibition of recombinant human C-terminal FLAG/His-tagged HDAC1 (1 to 482 residues) expressed in Sf9 insect cells at 25 uM using Z-(Ac)Lys-AMC as substrate measured after 90 mins by fluorescence assay relative to control; conditions: probe Z-(Ac)Lys-AMC; in short: as §1
Histone deacetylase 1 = Histone deacetylase 1 (Homo sapiens, UniProt Q13547); assay: Inhibition of recombinant human C-terminal FLAG/His-tagged HDAC1 (1 to 482 residues) expressed in Sf9 insect cells using Z-(Ac)Lys-AMC as substrate measured after 90 mins by fluorescence assay; in short: as §1
[6] = Mutagenicity in Salmonella typhimurium TA98 at 5 to 230 uM measured after 90 mins in presence of rat liver S9 fraction by Ames test; format: toxicity, subcellular; conditions: salmonella enterica subsp. enterica serovar typhimurium, s9, 1.5 h, dose 5-230 µM
[7] = Stability of compound in pH 3 buffer assessed as parent compound remaining at 250 uM measured after 24 hrs by HPLC/UV/DAD method; format: physicochemical; conditions: read-out: Stabilty
In short: (§2)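 10 mM DMSO stock diluted to 250 µM (2.5% DMSO) in 50 mM acetic acid, pH 3.0, and shaken 24 h at 25 °C. For solubility, samples filtered, diluted 1:2, quantified by HPLC-UV at 254 nm against a standard. For stability, percent remaining taken as the 24 h peak area over the T0 peak area. Triplicate analyses averaged.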

[8] = Mutagenicity in Salmonella typhimurium TA98 at 5 to 230 uM measured after 90 mins in absence of rat liver S9 fraction by Ames test; format: toxicity; conditions: salmonella enterica subsp. enterica serovar typhimurium, 1.5 h, dose 5-230 µM
[9] = Mutagenicity in Salmonella typhimurium TA100 at 5 to 230 uM measured after 90 mins in absence of rat liver S9 fraction by Ames test; format: toxicity; conditions: salmonella enterica subsp. enterica serovar typhimurium, s9, 1.5 h, dose 5-230 µM
NIH3T3 = assay: Cytotoxicity against mouse NIH/3T3 cells assessed as reduction in cell viability after 24 hrs by neutral red uptake assay; format: cell-based; conditions: NIH3T3, 24 h
In short: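 NIH3T3 fibroblasts seeded at 5 x 10^4 per well and cultured 24 h at 37 °C, 5% CO2. DMSO-solubilized samples added at 8 to 160 µM for 24 h; medium as negative control. Neutral Red medium applied 3 h, dye desorbed in acetic acid/ethanol, absorbance read at 540 nm. Three experiments, six replicates per concentration; viability normalized to % control.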

[10] = Solubility of compound in pH 3 buffer at 250 uM measured after 24 hrs by HPLC/UV/DAD method; format: physicochemical; conditions: pH 3, 24 h; in short: as §2
[11] = Mutagenicity in Salmonella typhimurium TA100 at 5 to 230 uM measured after 90 mins in presence of rat liver S9 fraction by Ames test; format: toxicity, subcellular; conditions: salmonella enterica subsp. enterica serovar typhimurium, s9, 1.5 h, dose 5-230 µM
U-937 [12] = assay: Cytotoxicity against human U-937 cells assessed as reduction in cell viability measured after 48 hrs by MTT assay; format: functional, cell-based; conditions: U-937, 48 h
In short: (§3)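 U937 cells grown in RPMI-1640 with 10% FBS, 2 mM L-glutamine and penicillin-streptomycin. 2.5×10^4 cells/well treated in triplicate at 50, 25, 10, 5 and 1 µM for 12, 24 or 48 h. MTT 0.5 mg/ml added for 3 h, plate centrifuged 5 min at 1200 rpm, crystals dissolved in isopropanol, A570 read. IC50 derived from the concentration series.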

HCT-116 [13] = assay: Cytotoxicity against human HCT-116 cells assessed as reduction in cell viability measured after 48 hrs by MTT assay; format: functional, cell-based; conditions: HCT-116, 48 h
In short: (§4)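 HCT-116 cells grown in DMEM with 10% FBS, 2 mM L-glutamine and antibiotics. 2.5×10^4 cells/well treated in triplicate at 50, 25, 10, 5 and 1 µM for 12, 24 or 48 h. Then MTT 0.5 mg/ml for 3 h, supernatant removed, formazan dissolved in isopropanol, absorbance read at 570 nm. IC50 derived from the concentration series.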

HCT-116 [14] = assay: Cytotoxicity against human HCT-116 cells assessed as cell viability at 50 uM measured after 48 hrs by MTT assay relative to control; format: functional; conditions: read-out: Activity; in short: as §4
[15] = target: T3, Protein deacetylase HDAC6 (Homo sapiens) (UniProt Q9UBN7); assay: Inhibition of HDAC6 in human U-937 cells assessed as increase in Hsp90(AcLys294) acetylation at 10 uM measured after 12 to 24 hrs by Western blot analysis; format: cell-based; conditions: time 12-24 hrs
T3 sequence (whole entry): T2 sequence (Q9UBN7 whole entry)
In short: (§5)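 HCT-116 or U937 cells treated at 10 µM for 12 and 24 h. […] Western blot used 40 µg total protein or 5 µg acid-extracted histone. Blots probed for cleaved PARP, acetylated tubulin, H3K9/14ac and Hsp90(AcLys294), normalized to GAPDH or H4. Compared with control cells by one-way ANOVA and Dunnett's test.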

[16] = target: T3, Protein deacetylase HDAC6 (Homo sapiens); assay: Inhibition of HDAC6 in human U-937 cells assessed as increase in alpha-tubulin acetylation at 10 uM measured after 12 to 24 hrs by Western blot analysis relative to control; format: cell-based; conditions: time 12-24 hrs; in short: as §5
[17] = Inhibition of HDAC1/2/3/8 in human U-937 cells assessed as increase in H3K9/14 acetylation at 10 uM measured after 12 to 24 hrs by Western blot analysis; format: cell-based; conditions: u-937, 10 µM, time 12-24 hrs; in short: as §5
[18] = Inhibition of HDAC1/2/3/8 in human HCT-116 cells assessed as increase in H3K9/14 acetylation at 10 uM measured after 12 to 24 hrs by Western blot analysis relative to control; format: cell-based; conditions: hct-116, 10 µM, time 12-24 hrs; in short: as §5
[19] = target: T3, Protein deacetylase HDAC6 (Homo sapiens); assay: Inhibition of HDAC6 in human HCT-116 cells assessed as increase in Hsp90(AcLys294) acetylation at 10 uM measured after 12 to 24 hrs by Western blot analysis; format: cell-based; conditions: time 12-24 hrs; in short: as §5
HCT-116 [20] = assay: Cytotoxicity against human HCT-116 cells assessed as reduction in cell viability measured after 24 hrs by MTT assay; format: functional, cell-based; conditions: HCT-116, 24 h; in short: as §4
[21] = target: T3, Protein deacetylase HDAC6 (Homo sapiens); assay: Inhibition of HDAC6 in human HCT-116 cells assessed as increase in alpha-tubulin acetylation at 10 uM measured after 12 to 24 hrs by Western blot analysis relative to control; format: cell-based; conditions: time 12-24 hrs; in short: as §5
U-937 [22] = assay: Cytotoxicity against human U-937 cells assessed as reduction in cell proliferation at 50 uM measured after 48 hrs by MTT assay relative to control; format: functional; design: scale not given: the % may be the effect or the level left; in short: as §3

Chain of Histone deacetylase 1 (Q13547 whole entry, the tested form may be a part): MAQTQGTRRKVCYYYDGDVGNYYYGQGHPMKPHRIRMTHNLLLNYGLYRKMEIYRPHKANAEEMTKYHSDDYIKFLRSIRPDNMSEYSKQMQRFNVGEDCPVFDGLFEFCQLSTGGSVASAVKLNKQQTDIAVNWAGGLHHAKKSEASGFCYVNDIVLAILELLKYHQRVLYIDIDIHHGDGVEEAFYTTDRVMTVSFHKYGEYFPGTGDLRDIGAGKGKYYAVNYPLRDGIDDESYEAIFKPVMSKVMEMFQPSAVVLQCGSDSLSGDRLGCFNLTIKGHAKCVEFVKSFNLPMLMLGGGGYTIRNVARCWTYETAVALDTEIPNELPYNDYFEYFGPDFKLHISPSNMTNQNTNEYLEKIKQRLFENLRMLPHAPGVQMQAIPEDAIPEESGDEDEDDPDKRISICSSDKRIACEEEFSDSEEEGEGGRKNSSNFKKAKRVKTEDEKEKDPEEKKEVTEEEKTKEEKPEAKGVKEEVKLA
T1 sequence (Q13547 whole entry, the tested form may be a part): as above

Compound: O=C(NO)c1ccc(COc2c(-c3ccccc3)c3ccccc3n(Cc3ccccc3)c2=O)cc1
- inhibition at 1.5 h, 1 µM [1]: 17%
- inhibition at 1.5 h, 50 µM [2]: 97%
- IC50 [3]: 0.176 µM
- inhibition at 1.5 h, 10 µM [4]: 76%
- inhibition at 1.5 h, 25 µM [5]: 93%

Compound: O=C(NO)c1ccc(Cn2c(=O)c(OCc3ccccc3)c(-c3ccccc3)c3ccccc32)cc1
- IC50 [3]: 0.0845 µM
- IC50 (Histone deacetylase 1): 5.5 µM

Compound: O=C(NO)c1ccc(COc2c(-c3ccccc3)c3ccccc3[nH]c2=O)cc1
- IC50 (U-937 [12]): 27.9 µM
- IC50 (HCT-116 [13]): 15 µM
- viability at 50 µM (HCT-116 [14]): 10%
- inhibition [15]: Active
- fold change (FC) [16]: > 9
- IC50 [3]: 0.147 µM
- inhibition (INH) [17]: Active
- fold change (FC) [18]: 2
- IC50 (Histone deacetylase 1): 6.6 µM
- inhibition [19]: Active
- IC50 (HCT-116 [20]): 33.4 µM
- fold change (FC) [21]: > 9
- Activity (U-937 [22]): 60%

Compound: O=C(NO)c1ccc(COc2c(-c3ccccc3)c3ccccc3n(Cc3ccncc3)c2=O)cc1
- remaining at 24 h, 250 µM [7]: > 95%
- IC50 [3]: 0.0841 µM
- IC50 (Histone deacetylase 1): 1.2 µM
- solubility [10]: Soluble

The next compounds have a lower IC50 [3] than those just listed; values first:

- IC50 [3]: 0.046 µM
- IC50 (Histone deacetylase 1): 5.01 µM
Compound: Cn1c(=O)c(OCc2ccc(C(=O)NO)cc2)c(-c2cccnc2)c2ccccc21

- remaining at 24 h, 250 µM [7]: > 95%
- IC50 [3]: 0.0616 µM
- IC50 (Histone deacetylase 1): 4.5 µM
- solubility [10]: Soluble
Compound: COc1c(-c2ccccc2)c2ccccc2n(Cc2ccc(C(=O)NO)cc2)c1=O
- Activity [6]: Non-Toxic
- Activity [8]: Non-Toxic
- Activity [9]: Non-Toxic
- IC50 (NIH3T3): 90 µM
- Activity [11]: Non-Toxic

- IC50 [3]: 0.0256 µM
- IC50 (Histone deacetylase 1): 2.5 µM
Compound: O=C(NO)c1ccc(COc2c(-c3cccnc3)c3ccccc3n(Cc3ccccc3)c2=O)cc1
